Here are results for 36 compounds from ChEMBL document CHEMBL3421605, “Structure-activity relationship studies of SEN12333 analogues: determination of the optimal requirements for binding affinities at α7 nAChRs through incorporation of known structural motifs” (Eur J Med Chem, 2015).

Where only a bound is given, the exact number is not on record here.

Assay [1] deals with T1, Neuronal acetylcholine receptor subunit alpha-7 (Rattus norvegicus, UniProt Q05941). Nature of the assay: Displacement of [3H]epibatidine from rat alpha7 nAChR transfected in HEK293 cells by liquid scintillation counting. In kind it is cell-based. The method in brief: (§1)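 Stably transfected HEK293 cells scraped at >80% confluence into 50 mM Tris·HCl pH 7.4 at 4 °C and spun at 10,000 g. Pellet homogenised and spun at 36,000 g for 10 min at 4 °C, then resuspended. Competition against racemic [3H]epibatidine at ~500 pM (α3β4, α4β2) or ~2 nM (α7). Nonspecific binding with 300 µM nicotine. GF/C filters pretreated with 0.5% PEI. Ki derived.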
T1 sequence (Q05941 whole entry): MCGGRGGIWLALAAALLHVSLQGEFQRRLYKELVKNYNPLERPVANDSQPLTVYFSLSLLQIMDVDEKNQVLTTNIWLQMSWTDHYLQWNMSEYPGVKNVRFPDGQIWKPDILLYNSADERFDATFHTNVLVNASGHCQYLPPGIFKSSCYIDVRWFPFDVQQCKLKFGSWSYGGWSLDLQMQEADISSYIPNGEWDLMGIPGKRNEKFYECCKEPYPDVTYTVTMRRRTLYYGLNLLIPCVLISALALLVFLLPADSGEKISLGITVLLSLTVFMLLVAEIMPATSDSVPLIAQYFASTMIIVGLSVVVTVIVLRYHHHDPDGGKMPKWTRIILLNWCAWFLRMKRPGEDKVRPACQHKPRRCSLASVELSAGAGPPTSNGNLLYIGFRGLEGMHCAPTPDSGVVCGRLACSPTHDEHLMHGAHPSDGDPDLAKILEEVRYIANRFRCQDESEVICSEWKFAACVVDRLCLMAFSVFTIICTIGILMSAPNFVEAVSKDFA
On the technique in general: Displacement assays read how much labelled ligand stays bound in the presence of the test substance.

For assay [2], the target named is Neuronal acetylcholine receptor; alpha4/beta2 (Rattus norvegicus, UniProt P09483+P12390). Briefly: Displacement of [3H]epibatidine from rat alpha4beta2 nAChR transfected in HEK293 cells by liquid scintillation counting. In kind it is cell-based. The method in brief:
as §1

Assay [3] concerns the target Neuronal acetylcholine receptor; alpha3/beta4 (Rattus norvegicus, UniProt P04757+P12392). Nature of the assay: Displacement of [3H]epibatidine from rat alpha3beta4 nAChR transfected in HEK293 cells by liquid scintillation counting. Type of assay: cell-based. The method in brief:
as §1

For assay [4], the target named is T1, Neuronal acetylcholine receptor subunit alpha-7. Nature of the assay: Agonist activity at rat alpha7 nAChR expressed in GH4C1 cells by fluorescent calcium assay. In kind it is cell-based, GH4-C1. The method, boiled down: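 GH4C1 cells stably expressing rat α7 loaded with Fluo4 Direct dye. Baseline fluorescence read, then compound added, and peak/base ratios taken; >1.00 taken as agonism. Tested at 0.03, 0.1, 0.3, 1, 3 and 10 µM (one compound at 0.001–0.3 µM), n = 3. EC50 from dose–response curves.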

In assay [5] the target is Neuronal acetylcholine receptor subunit alpha-7 (Rattus norvegicus) (UniProt Q05941). Nature of the assay: Agonist activity at rat alpha7 nAChR expressed in GH4C1 cells by patch-clamp electrophysiology assay relative to acetylcholine. In kind it is cell-based. To be noted: GH4-C1.
Chain of Neuronal acetylcholine receptor subunit alpha-7 (Rattus norvegicus) (Q05941 whole entry): as above
Assay [6] concerns the target T1, Neuronal acetylcholine receptor subunit alpha-7. Briefly: Agonist activity at rat alpha7 nAChR expressed in GH4C1 cells by patch-clamp electrophysiology assay. In kind it is cell-based, GH4-C1. A general note: In patch-clamp work, channel activity is measured electrically.

Chain of Neuronal acetylcholine receptor; alpha3/beta4 (P04757 whole entry): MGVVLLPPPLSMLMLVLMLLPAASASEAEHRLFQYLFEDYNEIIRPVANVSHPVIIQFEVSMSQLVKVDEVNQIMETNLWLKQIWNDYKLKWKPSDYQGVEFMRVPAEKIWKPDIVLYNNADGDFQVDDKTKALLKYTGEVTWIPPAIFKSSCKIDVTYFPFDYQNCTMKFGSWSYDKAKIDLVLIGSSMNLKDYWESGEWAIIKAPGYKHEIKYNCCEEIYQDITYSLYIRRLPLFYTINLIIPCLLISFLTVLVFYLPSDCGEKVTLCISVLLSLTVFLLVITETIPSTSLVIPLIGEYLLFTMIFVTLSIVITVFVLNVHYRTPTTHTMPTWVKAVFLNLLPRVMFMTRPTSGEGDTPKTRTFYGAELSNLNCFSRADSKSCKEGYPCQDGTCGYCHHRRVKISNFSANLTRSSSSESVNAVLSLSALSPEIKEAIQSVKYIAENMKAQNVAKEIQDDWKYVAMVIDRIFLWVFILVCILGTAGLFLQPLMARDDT
Chain of Neuronal acetylcholine receptor; alpha3/beta4 (P12392 whole entry): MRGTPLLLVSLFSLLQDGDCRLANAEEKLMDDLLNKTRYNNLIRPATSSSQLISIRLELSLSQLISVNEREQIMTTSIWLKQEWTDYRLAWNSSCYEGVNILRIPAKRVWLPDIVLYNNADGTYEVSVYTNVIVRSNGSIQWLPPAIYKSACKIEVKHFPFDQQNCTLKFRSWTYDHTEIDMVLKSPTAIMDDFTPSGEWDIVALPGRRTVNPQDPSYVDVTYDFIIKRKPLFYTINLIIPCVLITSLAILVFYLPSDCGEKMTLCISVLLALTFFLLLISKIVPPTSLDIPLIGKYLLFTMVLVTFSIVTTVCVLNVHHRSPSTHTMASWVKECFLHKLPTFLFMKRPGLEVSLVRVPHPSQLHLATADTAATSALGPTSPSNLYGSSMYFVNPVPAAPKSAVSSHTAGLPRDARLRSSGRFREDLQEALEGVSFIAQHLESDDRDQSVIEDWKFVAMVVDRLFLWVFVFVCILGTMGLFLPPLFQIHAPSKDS
Chain of Neuronal acetylcholine receptor; alpha4/beta2 (P09483 whole entry): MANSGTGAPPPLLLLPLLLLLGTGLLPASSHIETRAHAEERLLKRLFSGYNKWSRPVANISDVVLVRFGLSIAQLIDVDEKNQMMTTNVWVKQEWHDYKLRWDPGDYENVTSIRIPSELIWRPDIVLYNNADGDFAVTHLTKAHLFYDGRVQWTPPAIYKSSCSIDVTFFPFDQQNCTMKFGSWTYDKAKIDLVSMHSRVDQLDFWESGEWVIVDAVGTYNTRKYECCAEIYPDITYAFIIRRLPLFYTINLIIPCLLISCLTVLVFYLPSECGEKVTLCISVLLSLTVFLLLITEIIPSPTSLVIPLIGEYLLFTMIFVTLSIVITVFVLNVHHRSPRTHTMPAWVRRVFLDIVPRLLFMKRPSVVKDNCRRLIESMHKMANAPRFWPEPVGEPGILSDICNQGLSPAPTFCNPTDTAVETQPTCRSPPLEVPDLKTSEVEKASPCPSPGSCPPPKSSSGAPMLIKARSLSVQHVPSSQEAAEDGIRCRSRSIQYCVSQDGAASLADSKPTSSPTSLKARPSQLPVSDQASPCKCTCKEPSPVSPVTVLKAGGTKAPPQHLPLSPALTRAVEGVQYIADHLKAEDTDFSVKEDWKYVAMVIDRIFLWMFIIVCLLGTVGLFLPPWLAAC
Chain of Neuronal acetylcholine receptor; alpha4/beta2 (P12390 whole entry): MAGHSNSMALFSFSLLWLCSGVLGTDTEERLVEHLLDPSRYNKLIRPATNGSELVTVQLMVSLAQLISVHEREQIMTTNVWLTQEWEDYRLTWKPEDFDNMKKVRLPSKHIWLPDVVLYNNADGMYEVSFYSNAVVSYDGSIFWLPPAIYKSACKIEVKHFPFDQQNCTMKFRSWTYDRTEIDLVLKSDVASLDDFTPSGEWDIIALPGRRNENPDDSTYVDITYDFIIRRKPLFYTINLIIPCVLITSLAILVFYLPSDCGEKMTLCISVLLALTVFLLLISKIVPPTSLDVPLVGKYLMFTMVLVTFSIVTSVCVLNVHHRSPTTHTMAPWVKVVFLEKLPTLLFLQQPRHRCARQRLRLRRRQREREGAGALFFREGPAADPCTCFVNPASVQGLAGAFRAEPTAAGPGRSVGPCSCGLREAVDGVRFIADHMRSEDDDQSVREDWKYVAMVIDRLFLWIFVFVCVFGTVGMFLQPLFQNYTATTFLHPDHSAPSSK

Usually Ki stands for a dissociation constant, usually derived from enzyme kinetics or from competition with a known ligand. Read a high Ki as weaker binding. Take `CN1CCN(CCCCNC(=O)c2ccc(-c3cccnc3)cc2)CC1`: the inhibition constant Ki in assay [1], in assay [2] and in assay [3] was more than 10 µM in each case.

As a reminder, the EC50 is the midpoint of the concentration-response curve. As to `CN1C[C@@H]2C[C@H]1CN2c1ccc(-c2cccnc2)cc1`, the inhibitory constant (Ki) was 0.14 µM in assay [1], more than 10 µM in assay [2] and more than 10 µM in assay [3]. In addition, the EC50 in assay [4] came out at 0.126 µM.

Regarding `O=C(CCCCN1CCOCC1)Nc1ccc(-c2ccccc2)nn1`, the Ki in assay [1], in assay [2] and in assay [3] was more than 10 µM in each case.

`c1ccc(-c2ccc(N3CCOCC3)cc2)cc1`: the Ki in assay [1], in assay [2] and in assay [3] was more than 10 µM each time.

`O=C(NCCCCN1CCCCC1)c1ccc(-c2ccccc2)cc1`: the Ki in assay [1] is 0.41 µM; in assay [2], more than 10 µM; in assay [3], more than 10 µM.

Take `O=C(NCCCCN1CCCCC1)c1ccc(-c2cccnc2)cc1`: the Ki in assay [1] was 1.4 µM; in assay [2], more than 10 µM; in assay [3], more than 50 µM.

In assay [3], `CN1C[C@@H]2C[C@H]1CN2c1ccc(-c2ccccc2)nn1` came in with an inhibitory constant (Ki) of more than 50 µM.

`CN1CCN(CCCCC(=O)Nc2ccc(-c3ccccc3)cc2)CC1`: the inhibition constant Ki in assay [1] stood at 1.62 µM; in assay [3], 88.1 µM.

With `O=C(CCCCN1CC2(COC2)C1)Nc1ccc(-c2cccnc2)cc1`, the Ki in assay [1] is more than 10 µM; in assay [2], more than 10 µM; in assay [3], more than 50 µM.

The Emax is the maximal effect, on the per cent scale that the assay sets. `O=C(CCCCN1CCOCC1)Nc1ccc(-c2cccnc2F)cc1` returned an Emax in assay [5] of 136%. Moreover, the Ki in assay [1] was 0.085 µM; in assay [2], more than 10 µM; in assay [3], more than 10 µM. Further, the concentration for a half-maximal effect (EC50) was determined as 27.3 µM in assay [6] and 0.145 µM in assay [4].

Consider `O=C(CCCCN1CCOCC1)Nc1ccc(-c2ccc3[nH]ccc3c2)cc1`, for which the Ki in assay [1] was 0.31 µM; in assay [2], more than 10 µM; in assay [3], more than 10 µM. Also, in assay [4], the 50% effective concentration (EC50) came to 0.997 µM.

With `CN1C[C@@H]2C[C@H]1CN2CCCCC(=O)Nc1ccc(-c2cccnc2)cc1`, the inhibitory constant (Ki) is more than 10 µM in assay [1], more than 10 µM in assay [2] and more than 100 µM in assay [3].

As to `O=C(CCCCN1CCCCC1)Nc1ccc(-c2cccnc2)cc1`, the inhibition constant (Ki) is 0.22 µM in assay [1], more than 10 µM in assay [2] and more than 10 µM in assay [3].

Take `O=C(CCCCN1CCCCC1)Nc1ccc(-c2ccccc2)cc1`: the Ki was 0.19 µM in assay [1], more than 10 µM in assay [2] and 2.6 µM in assay [3].

As for `O=C(CCCCN1CCOCC1)Nc1ccc(-c2cccnc2)cc1`, the Emax in assay [5] came to 104%. Also, the values for the concentration giving a half-maximal response (EC50) in assay [6] and in assay [4] were 42 µM and 0.687 µM, respectively. Also, the Ki in assay [2] and in assay [3] was more than 10 µM throughout.

On to `CN1CCN(CCCCC(=O)Nc2cc(-c3ccccc3)[nH]n2)CC1`, for which the Ki in assay [1], in assay [2] and in assay [3] was more than 10 µM in each case.

In the case of `c1cncc(-c2ccc(N3CCOCC3)cc2)c1`, the Ki in assay [1] and in assay [3] was more than 10 µM throughout.

With `c1cc2cc(-c3ccc(N4CCOCC4)nn3)ccc2[nH]1`, the inhibitory constant (Ki) in assay [1], in assay [2] and in assay [3] was more than 10 µM each time.

With `CN1CCN(CCCCNC(=O)c2ccc(-c3ccccc3)cc2)CC1`, the Ki in assay [1] was 5.4 µM; in assay [2], more than 10 µM; in assay [3], more than 100 µM.

For the compound `CN1CCN(CCCCC(=O)Nc2ccc(-c3cccnc3)cc2)CC1`, the inhibitory constant (Ki) in assay [1] is 9.33 µM; in assay [3], 313 µM.

On to `CN1C[C@@H]2C[C@H]1CN2CCCCC(=O)Nc1ccc(-c2ccccc2)cc1`, for which the Ki was 3.2 µM in assay [1], more than 10 µM in assay [2] and more than 10 µM in assay [3].

As to `O=C(CCCCN1CC2(COC2)C1)Nc1ccc(-c2ccccc2)cc1`, the Ki in assay [1] was more than 10 µM; in assay [2] it was more than 10 µM; in assay [3] it was more than 50 µM.

In the case of `O=C(CCCCN1CCCCC1)Nc1cc(-c2ccccc2)[nH]n1`, the Ki in assay [1] was 0.66 µM; in assay [2], more than 50 µM; in assay [3], more than 10 µM.

Take `O=C(CCCCN1CCOCC1)Nc1cc(-c2ccccc2)[nH]n1`: the inhibitory constant (Ki) in assay [1] is 2.6 µM; in assay [2], more than 10 µM; in assay [3], more than 10 µM.

In the case of `CN1CCN(c2ccc(-c3ccccc3)cc2)CC1`, the inhibitory constant (Ki) was 7.7 µM in assay [1], more than 10 µM in assay [2] and more than 10 µM in assay [3].

As for `CN1CCN(c2ccc(-c3ccccc3)nn2)CC1`, the inhibitory constant (Ki) in assay [1] was 4.07 µM; in assay [2], 0.417 µM; in assay [3], more than 10 µM.

Turning to `O=C(CCCCN1CCOCC1)Nc1ccc(-c2ccncc2)cc1`, the Ki in assay [1] is 0.35 µM; in assay [2], more than 10 µM; in assay [3] it was more than 10 µM. Further, the half-maximal effective concentration (EC50) in assay [4] was found to be 0.522 µM.

As to `c1ccc(-c2ccc(N3CCOCC3)nn2)cc1`, the inhibition constant Ki in assay [1] was more than 10 µM; in assay [2] it was more than 100 µM; in assay [3], more than 1000 µM.

Take `c1ccc(-c2ccc(N3CCCCC3)nn2)cc1`: the Ki in assay [1], in assay [2] and in assay [3] was more than 10 µM in each case.

For the compound `CN1C[C@@H]2C[C@H]1CN2CCCCNC(=O)c1ccc(-c2ccccc2)cc1`, the values for the Ki in assay [1], in assay [2] and in assay [3] were 6.1 µM, more than 10 µM and more than 10 µM, respectively.

Turning to `c1ccc(-c2ccc(N3CCCCC3)cc2)cc1`, the inhibitory constant (Ki) in assay [1], in assay [2] and in assay [3] was more than 10 µM throughout.

Consider `CN1C[C@@H]2C[C@H]1CN2c1ccc(-c2ccccc2)cc1`, for which the Ki in assay [1] is 0.034 µM; in assay [2] it was more than 10 µM; in assay [3], more than 10 µM. For the same compound, the EC50 in assay [4] was 0.253 µM.

As to `CN1CCN(c2ccc(-c3cccnc3)cc2)CC1`, the values for the inhibitory constant (Ki) in assay [1], in assay [2] and in assay [3] were 9.4 µM, more than 10 µM and more than 10 µM, respectively.

With `CN1C[C@@H]2C[C@H]1CN2CCCCNC(=O)c1ccc(-c2cccnc2)cc1`, the Ki in assay [1], in assay [2] and in assay [3] was more than 10 µM in each case.

Consider `c1cncc(-c2ccc(N3CCCCC3)cc2)c1`, for which the inhibition constant Ki in assay [1], in assay [2] and in assay [3] was more than 10 µM in each case.

With `O=C(CCCCN1CCOCC1)Nc1ccc(-c2ccccn2)cc1`, the inhibition constant (Ki) in assay [1] was 0.33 µM; in assay [2], more than 10 µM; in assay [3], more than 10 µM.
